Measurements as given in ChEMBL document CHEMBL4138220, “A fluorine scan of a tubulin polymerization inhibitor isocombretastatin A-4: Design, synthesis, molecular modelling, and biological evaluation” (Eur J Med Chem, 2018).

test system: HCT-116; experiment: Antiproliferative activity against human HCT116 cells after 72 hrs by resazurin-based fluorescence assay; assay type: functional, cell-based; settings: HCT-116, 72 h

Row | Compound | IC50
1 | C=C(c1ccc(OC)c(F)c1)c1cc(OC)c(OC)c(OC)c1 | 7 nM
2 | C=C(c1ccc(OC)c(OC(F)(F)F)c1)c1cc(OC)c(OC)c(OC)c1 | 1500 nM
3 | COc1ccc(C(C)c2cc(OC)c(OC)c(OC)c2)cc1F (stereo not drawn) | 85 nM
4 | COc1cc(C(C)c2ccc(OC(F)(F)F)cc2)cc(OC)c1OC (stereo not drawn) | > 10000 nM
5 | C=C(c1cc(OC)c(OC)c(OC)c1)c1ccc(OC(F)(F)F)c([N+](=O)[O-])c1 | 4000 nM

Next, values leading:

Row | IC50 | Compound
6 | 9.14 nM | COc1cc(C(=C(F)F)c2ccc(OC(F)F)c(N)c2)cc(OC)c1OC
7 | > 10000 nM | COc1ccc(C(C)c2cc(OC)c(OC)c(OC)c2)cc1OC(F)(F)F (stereo not drawn)
8 | 30 nM | COc1ccc(C(c2cc(OC)c(OC)c(OC)c2)C(F)F)cc1O (stereo not drawn)
9 | 18 nM | COc1cc(C(C)c2ccc(OC(F)F)c(N)c2)cc(OC)c1OC (stereo not drawn)
10 | 200 nM | C=C(c1ccc(OC(F)(F)F)c(N)c1)c1cc(OC)c(OC)c(OC)c1
11 | 20.2 nM | C=C(c1ccc(OC(F)F)c(N)c1)c1cc(C)nc2ccccc12
12 | 2000 nM | C=C(c1ccc(OC(F)(F)F)c(F)c1)c1cc(OC)c(OC)c(OC)c1

test system: K562; experiment: Antiproliferative activity against human K562 cells after 72 hrs by resazurin-based fluorescence assay; assay type: functional, cell-based; settings: K562, 72 h
How it was run: (§1)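 CellTiter-Blue viability. Cells plated at 5 × 10^3 per well and cultured 24 h, then given compound in DMSO (under 0.1%) for 72 h. Resazurin added for 2 h, fluorescence read at ex 560/em 590 nm. […] Run in triplicate. U87-MG grown in DMEM (4.5 g/L glucose, 10% FCS, 1% glutamine). K562, K562R (doxorubicin-resistant), A549 and MCF7 grown in RPMI 1640 (10% FCS, 1% glutamine). All kept at 37 °C, 5% CO2.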

Row | Compound | IC50
13 | C=C(c1ccc(OC)c(F)c1)c1cc(OC)c(OC)c(OC)c1 | 6 nM

test system: not listed separately; experiment: Inhibition of sheep brain tubulin polymerization assessed as reduction in rate of microtubule assembly by DAPI-fluorescence based assay; design: species or system Ovis aries; settings: not given
How it was run: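 Sheep brain tubulin purified by two assembly–disassembly cycles, about 10 µM in buffer at pH 6.6 with MgCl2, EGTA and 1 mm GTP. Assembly followed continuously at 37 °C by DAPI fluorescence. IC50 is the concentration halving the maximum assembly rate versus no compound. Reference compounds run the same day. Average of three experiments.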

Row | Compound | IC50
14 | C=C(c1ccc(OC)c(F)c1)c1cc(OC)c(OC)c(OC)c1 | 4000 nM
15 | C=C(c1ccc(OC)c(O)c1)c1cc(OC)c(OC)c(OC)c1 | 2000 nM

test system: A549; experiment: Antiproliferative activity against human A549 cells after 72 hrs by resazurin-based fluorescence assay; assay type: functional, cell-based; settings: A549, 72 h

Row | Compound | IC50
16 | C=C(c1ccc(OC)c(F)c1)c1cc(OC)c(OC)c(OC)c1 | 8 nM
17 | C=C(c1ccc(OC)c(O)c1)c1cc(OC)c(OC)c(OC)c1 | 20 nM

test system: MCF7; experiment: Antiproliferative activity against human MCF7 cells after 72 hrs by resazurin-based fluorescence assay; assay type: functional, cell-based; settings: MCF7, 72 h; how it was run: as §1

Row | Compound | IC50
18 | C=C(c1ccc(OC)c(F)c1)c1cc(OC)c(OC)c(OC)c1 | 1 nM
19 | C=C(c1ccc(OC)c(O)c1)c1cc(OC)c(OC)c(OC)c1 | 8 nM

test system: K-562R; experiment: Antiproliferative activity against human K562R cells after 72 hrs by resazurin-based fluorescence assay; assay type: functional, cell-based; settings: not given; how it was run: as §1

Row | Compound | IC50
20 | C=C(c1ccc(OC)c(F)c1)c1cc(OC)c(OC)c(OC)c1 | 2 nM
21 | C=C(c1ccc(OC)c(O)c1)c1cc(OC)c(OC)c(OC)c1 | 2.2 nM

test system: U-87 MG; experiment: Antiproliferative activity against human U87 cells after 72 hrs by resazurin-based fluorescence assay; assay type: functional, cell-based, U-87MG ATCC; settings: not given; how it was run: as §1

Row | Compound | IC50
22 | C=C(c1ccc(OC)c(F)c1)c1cc(OC)c(OC)c(OC)c1 | 8 nM
23 | C=C(c1ccc(OC)c(O)c1)c1cc(OC)c(OC)c(OC)c1 | 8 nM
